We go through 58 compounds from PubChem BioAssay AID1885 (Broad Institute, 2009).

Screen size: about 300,000 compounds; about 4,400 (1.5%) were called active.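 Rule for the calls: active = mean inhibition across valid replicates above about 55% (limit read from the data); inconclusive = mean below that limit but half or more replicates reach it; inactive = mean below it, under half of replicates reach it.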 This excerpt belongs to a sample that is enriched for actives.

What is called inhibition is the change of the read-out against control, counted positive when it falls.

This assay can be described thus: inhibitors of intracellular T. cruzi growth, primary screen, luminescence, NIH3T3 host cells (AID 1885).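 Note: signal also drops with host cell toxicity which is not excluded here; 0% = plate median of DMSO wells and 100% = zero luminescence signal; higher percent means less beta-gal luminescence so fewer parasites.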 The conditions noted are these: T. cruzi beta-gal in NIH3T3, luminescence, 90 h; hits give high values; concentration not given here. The method, boiled down:
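compound dosing = single 50 nL compound addition per well in DMSO | material = NIH/3T3 host cells with β-galactosidase reporter T. cruzi | input = 5,000 host fibroblasts per well | timing = ≥90 h infection period, 3 h prior cell attachment | read-out basis = percent inhibition of parasite-derived β-gal signal | detection = GalScreen β-gal luminescence, detergent lysis, 60 min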
Take `NC(=O)c1ccc(NC(=O)COC(=O)c2c3c(nc4ccccc24)/C(=C\c2ccc4c(c2)OCO4)CCC3)cc1`: the inhibition was 69.5% (active).
The value for `CCn1c(-c2cc(OC)ccc2OC)csc1=Nc1c(C)n(C)n(-c2ccccc2)c1=O` was 13.7% (inactive); that for `CCc1ccc(N2CC(C(=O)Nc3ccc(S(=O)(=O)Nc4nccs4)cc3)CC2=O)cc1` (stereo not drawn) was -8.72% (inactive).
The value for `COc1ccccc1C(=O)COC(=O)CSCC(=O)Nc1cc(C)on1` was -6.4% (inactive); that for `CCc1ccccc1NC(=O)NCCN1CCCCC1` was 1.39% (inactive).
The value for `CCOc1cc(C(=O)O)ccc1OCCOc1ccccc1` was 3.5% (inactive).
Regarding `Cc1cc(NC(=O)CCC2COc3ccccc3O2)no1` (stereo not drawn), the inhibition is 1.39% (inactive).
To `COC(=O)C1=C(C)Nc2ncnn2C1c1ccco1` (stereo not drawn) belongs -1.94% (inactive); to `COc1cnn(-c2ccc([N+](=O)[O-])cc2)c(=O)c1Cl`, 7.92% (inactive); to `O=[N+]([O-])c1ccc2oc(-c3cccc(O)c3)nc2c1`, -23.1% (inactive).
The value for `Fc1ccccc1COc1ccccc1CNCc1ccncc1` was 65.1% (active); that for `Cc1ccc(Cc2nnc(SCC(=O)Nc3ccccc3C)[nH]c2=O)cc1` was -3.22% (inactive); that for `COc1ccc(CCNC(=O)CN2C(=O)COc3ccc(S(=O)(=O)N4CCCC4)cc32)cc1OC` was -4.6% (inactive).
To `Cc1cc(C)n(S(=O)(=O)c2cccc([N+](=O)[O-])c2)n1` belongs 19.3% (inactive); to `O=C(Nc1ccccc1N1CCCC1)c1ccc(F)c(S(=O)(=O)N2CCOCC2)c1`, -5.53% (inactive); to `CC(=O)c1sc(N/N=C/c2ccc(C(C)C)cc2)nc1C`, 65.4% (active).
`Cc1ccc(S(=O)(=O)n2cccc2CO)cc1`: the inhibition is -12.2% (inactive).
The value for `CC1(C)CC(=O)C=C(N2CCCC2)C1` was 1.27% (inactive).
The value for `Cc1ccc(-c2nn(-c3ccccc3)cc2/C=N/NC(=O)c2ccc3c(c2)OCO3)cc1` was 28% (inactive); that for `COc1ccc(CNc2ccc3c(c2)CCC3)cc1OC` was 65.6% (active); that for `O=C(NCCNc1ccc([N+](=O)[O-])cc1)c1cccc2c(Br)cccc12` was 5.94% (inactive).
To `CSc1nc2ccccc2cc1/C=C(\C#N)c1ccc(Cl)cc1Cl` belongs 4.89% (inactive).
For `COc1ccc(-c2nc(CS(=O)(=O)CC(=O)NCc3cccc(Br)c3)c(C)o2)cc1`, the inhibition is -6.3% (inactive).
With `CN(C)CCN(C(=O)C1=COCCO1)c1nc2ccc(Cl)cc2s1`, the inhibition is 41.8% (inactive).
The value for `COc1ccc(C(O)(C2CCCCC2)C(CN2CCCC2)c2ccccc2)cc1` (stereo not drawn) was 2.61% (inactive).
To `COc1ccc(C2CC(c3ccccc3)=NN2C(=O)CSc2nccc(=O)[nH]2)cc1` (stereo not drawn) belongs -0.127% (inactive).
For `CCOC(=O)c1cnc(-n2nc(C)cc2C)nc1NNc1cc(C)nc(-c2ccccc2)n1`, the inhibition was 54.9% (active).
The value for `CCn1c(=N)n(CC(=O)c2cccc(OC)c2)c2ccccc21` was 7.38% (inactive); that for `CCOc1ccc(N(C)Cc2cc(=O)oc3ccc(OC)cc23)cc1` was 79.2% (active); that for `Cc1ccccc1Nc1nc(-c2cccnc2)cs1` was 20.2% (inactive).
Regarding `Cc1nc(Nc2ccc3c(c2)OCCO3)c2nnn(Cc3ccccc3Cl)c2n1`, the inhibition was 54.7% (active).
To `COc1ccccc1OCCNC(=O)CCNC(=O)c1ccccc1Cl` belongs -10.4% (inactive).
On to `COc1ccc(NC(=O)CN(C)C(=O)CC2CCCCC2)cc1`, for which the inhibition was -3.55% (inactive).
To `Cc1nonc1NC(=O)c1oc2ccccc2c1C` belongs -12.6% (inactive); to `Cc1ccc(Nc2nc(CSc3nnc(-c4ccncc4)n3-c3ccccc3C)cs2)cc1`, 57.4% (active).
To `Cc1cc(C)c2nc(SCCC#N)nc(C)c2c1` belongs 1.26% (inactive).
To `COc1ccc(NC(=O)CSc2nnc(Cc3ccccc3)c(=O)n2N)cc1` belongs -3.84% (inactive); to `COc1ccccc1C(CNC(=O)c1cccc(NS(=O)(=O)c2ccc(Br)cc2)c1)N(C)C` (stereo not drawn), 0.0669% (inactive); to `NC(N)=Nc1nc(-c2ccccc2)c2cc(Cl)ccc2n1`, 65.4% (active).
For the compound `COc1ccccc1NC(=O)CN(c1ccccc1OC)S(=O)(=O)c1ccccc1`, the inhibition is 2.04% (inactive).
To `COc1cccc(OC)c1C(=O)Nc1sc2c(c1C(N)=O)CCCC2` belongs 9.96% (inactive).
The value for `Cc1cccc(C(=O)OC(C)CN2CCCC2)c1` (stereo not drawn) was -8.01% (inactive).
Consider `CCN(CC)c1ccc(S(=O)(=O)N2CCOCC2)cc1NC(=O)CSc1cccc[n+]1[O-]`, for which the inhibition is 5.13% (inactive).
For the compound `CCOc1ccccc1N1CCN(C(=O)COc2ccc3c(C)cc(=O)oc3c2)CC1`, the inhibition was 24% (inactive).
To `Cc1ccc(-c2c[n+](CC(=O)Nc3ccccc3)c3n2CCC3)cc1` belongs -0.923% (inactive).
The value for `COc1cccc(C(=O)NCCS(=O)(=O)NCC2CCCO2)c1` (stereo not drawn) was -7.57% (inactive); that for `O=C(COC(=O)c1ccc([N+](=O)[O-])cc1Cl)NC(=O)c1ccccc1` was -9.49% (inactive); that for `CS(=O)(=O)N1CCN(C(=O)CSc2ccccc2)CC1` was -1.63% (inactive).
In the case of `COc1cc(CN2CCCC(C(=O)c3ccc(SC)cc3)C2)cc(Cl)c1O` (stereo not drawn), the inhibition was 24.2% (inactive).
To `CC(C)(C)c1cc(C(=O)N/N=C/c2ccc([N+](=O)[O-])s2)n[nH]1` belongs 57.6% (active).
With `CCC(C)(C)n1nnnc1C(c1cccs1)N1CCN(Cc2ccccc2)CC1` (stereo not drawn), the inhibition was 5.19% (inactive).
The value for `CC1=C(C(=O)OC2CCCCC2)C(c2cccnc2)n2ncnc2N1` (stereo not drawn) was 61.7% (active); that for `O=C(NCCS(=O)(=O)N1CCN(c2ccc(F)cc2)CC1)c1ccc2c(c1)OCO2` was -12.2% (inactive); that for `COc1ccc(NC(=O)C(=O)NCC(c2ccco2)N2CCc3ccccc3C2)cc1` (stereo not drawn) was 9.29% (inactive).
The value for `Fc1ccccc1N=C1Nc2cccc3cccc1c23` was -4.12% (inactive); that for `CCN(CC)c1ccc(S(=O)(=O)N2CCCCC2)cc1NC(=O)C1=COCCO1` was 61% (active); that for `Cc1ccccc1OCC(O)CN1CCN(c2ccccn2)CC1` (stereo not drawn) was 0.87% (inactive).
To `O=C(CSc1ncn[nH]1)N/N=C/c1ccc(F)cc1` belongs -12.6% (inactive).
